# Columns and labels:
# [1] = molecular target: Cytosolic phospholipase A2 (Homo sapiens) (UniProt P47712); assay: Inhibition of human recombinant cytosolic PLA2 using PAPA as substrate assessed as reduction in free FA formation after 30 mins in presence of equal molar mixture of PAPA/PAPC/PAPE/PAPG/PAPS/PLPC by HPLC-MS analysis
# [2] = molecular target: T1, 85/88 kDa calcium-independent phospholipase A2 (Homo sapiens) (UniProt O60733); assay: (§1) Inhibition of human recombinant calcium-independent PLA2 using PAPA as substrate assessed as reduction in […] after 30 mins by HPLC-MS analysis
# T1 sequence (whole entry): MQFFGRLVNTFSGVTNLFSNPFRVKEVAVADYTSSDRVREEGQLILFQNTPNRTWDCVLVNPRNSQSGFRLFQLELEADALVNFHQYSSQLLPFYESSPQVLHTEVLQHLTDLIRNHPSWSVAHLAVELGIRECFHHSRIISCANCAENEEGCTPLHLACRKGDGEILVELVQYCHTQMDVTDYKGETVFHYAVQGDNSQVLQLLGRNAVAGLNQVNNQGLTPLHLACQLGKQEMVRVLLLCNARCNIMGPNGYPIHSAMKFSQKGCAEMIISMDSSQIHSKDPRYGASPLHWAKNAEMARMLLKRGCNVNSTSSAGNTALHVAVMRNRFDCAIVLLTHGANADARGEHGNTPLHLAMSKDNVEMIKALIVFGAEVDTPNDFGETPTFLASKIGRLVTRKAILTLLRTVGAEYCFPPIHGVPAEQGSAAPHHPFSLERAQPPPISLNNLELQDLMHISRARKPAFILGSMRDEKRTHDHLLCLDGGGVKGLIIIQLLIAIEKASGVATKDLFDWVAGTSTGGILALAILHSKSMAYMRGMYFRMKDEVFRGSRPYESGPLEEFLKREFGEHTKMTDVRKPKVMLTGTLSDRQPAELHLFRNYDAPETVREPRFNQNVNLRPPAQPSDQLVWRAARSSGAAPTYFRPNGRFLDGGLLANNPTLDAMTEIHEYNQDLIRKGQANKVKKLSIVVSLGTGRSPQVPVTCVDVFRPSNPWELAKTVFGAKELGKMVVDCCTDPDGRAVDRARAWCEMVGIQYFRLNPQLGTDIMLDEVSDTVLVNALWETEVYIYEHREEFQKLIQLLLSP
# [3] = molecular target: T2, Cytosolic phospholipase A2 (Homo sapiens) (UniProt P47712); assay: Inhibition of human recombinant cPLA2 assessed as reduction in 16:0 LPC formation after 30 mins by HPLC-MS analysis
# T2 sequence (whole entry): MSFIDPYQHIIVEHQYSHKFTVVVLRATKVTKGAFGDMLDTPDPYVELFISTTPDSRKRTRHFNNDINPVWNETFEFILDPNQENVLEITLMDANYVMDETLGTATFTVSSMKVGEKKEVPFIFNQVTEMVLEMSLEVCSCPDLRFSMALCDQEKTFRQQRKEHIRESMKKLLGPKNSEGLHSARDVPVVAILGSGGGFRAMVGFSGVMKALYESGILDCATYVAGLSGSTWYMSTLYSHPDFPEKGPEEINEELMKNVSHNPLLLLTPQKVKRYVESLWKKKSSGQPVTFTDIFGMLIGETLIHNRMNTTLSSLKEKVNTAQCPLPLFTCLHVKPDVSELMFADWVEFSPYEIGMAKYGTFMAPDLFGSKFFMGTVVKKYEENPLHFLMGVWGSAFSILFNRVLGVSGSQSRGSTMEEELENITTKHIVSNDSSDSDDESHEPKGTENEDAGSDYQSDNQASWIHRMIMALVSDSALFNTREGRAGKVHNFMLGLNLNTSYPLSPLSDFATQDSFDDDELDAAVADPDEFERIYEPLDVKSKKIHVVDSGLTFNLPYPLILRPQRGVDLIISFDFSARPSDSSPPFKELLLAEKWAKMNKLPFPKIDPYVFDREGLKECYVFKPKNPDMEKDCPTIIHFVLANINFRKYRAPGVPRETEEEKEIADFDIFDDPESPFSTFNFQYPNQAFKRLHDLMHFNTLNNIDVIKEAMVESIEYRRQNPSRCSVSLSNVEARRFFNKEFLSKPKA
# Summary of the method: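 Human recombinant group IVA cPLA2 in mixed micelles with 97 µM PAPC plus 3 µM PI(4,5)P2 (100 µM total phospholipid) and 400 µM C12E8. Buffer was 100 mM HEPES pH 7.5, 90 µM CaCl2 and 2 mM DTT; incubation 30 min at 40 °C. 16:0 LPC was read by HILIC-MRM (positive ion) and free AA by C18 LC-MS (negative ion).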
# [4] = molecular target: 85/88 kDa calcium-independent phospholipase A2 (Homo sapiens) (UniProt O60733); assay: Inhibition of human recombinant calcium-independent PLA2 using PAPS as substrate assessed as reduction in 16:0 LPS formation after 30 mins in presence of equal molar mixture of PAPA/PAPC/PAPE/PAPG/PAPS/PLPC by HPLC-MS analysis
# [5] = molecular target: T3, Secretory phospholipase A2 (Homo sapiens) (UniProt Q5R387+Q9NZK7+P14555+Q9BZM2+Q9UNK4+P39877+O15496+P04054+Q9NZ20+Q9BZM1+Q9BX93)
# [6] = molecular target: T3, Secretory phospholipase A2 (Homo sapiens); remark: listed apart in the source
# [7] = molecular target: T1, 85/88 kDa calcium-independent phospholipase A2 (Homo sapiens); assay: (§2) Inhibition of human recombinant calcium-independent PLA2 using PAPE as substrate assessed as assessed as reduction in free AA formation after 30 mins in presence of equal molar mixture of PAPA/PAPC/PAPE/PAPG/PAPS/PLPC by HPLC-MS analysis
# Summary of the method: (§3)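 The iPLA2 substrate was an equimolar mixture of PAPA, PAPC, PAPE, PAPG and PAPS (100 µM total) with 400 µM C12E8. Buffer was 100 mM HEPES pH 7.5, 2 mM ATP and 4 mM DTT; 30 min at 40 °C. Each 16:0 lysophospholipid was quantified in positive ion mode; free AA, common to all five substrates, in negative ion mode.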
# [8] = molecular target: T1, 85/88 kDa calcium-independent phospholipase A2 (Homo sapiens); assay: (§4) Inhibition of human recombinant calcium-independent PLA2 using PAPG as substrate assessed as reduction in 16:0 […] formation after 30 mins in presence of equal molar mixture of PAPA/PAPC/PAPE/PAPG/PAPS/PLPC by HPLC-MS analysis
# [9] = molecular target: T3, Secretory phospholipase A2 (Homo sapiens); remark: listed apart in the source
# [10] = molecular target: T1, 85/88 kDa calcium-independent phospholipase A2 (Homo sapiens); assay: (§5) Inhibition of human recombinant calcium-independent PLA2 using PAPC as substrate assessed as reduction in 16:0 LPC formation after 30 mins by HPLC-MS analysis
# Summary of the method: (§6)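 Human recombinant group VIA iPLA2 acted on 100 µM single phospholipid (PAPC or PLPC) in 400 µM C12E8 mixed micelles. Buffer was 100 mM HEPES pH 7.5, 2 mM ATP and 4 mM DTT; incubation 30 min at 40 °C. 16:0 LPC was read by HILIC-MRM in positive ion mode; free AA or LA by C18 LC-MS in negative ion mode.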
# [11] = molecular target: T4, 85/88 kDa calcium-independent phospholipase A2 (Homo sapiens, UniProt O60733); assay: as §5
# T4 sequence (O60733 whole entry): T1 sequence (whole entry)
# Summary of the method: as §6
# [12] = molecular target: T4, 85/88 kDa calcium-independent phospholipase A2; assay: Inhibition of human recombinant calcium-independent PLA2 using PAPE as substrate assessed as reduction in […] after 30 mins in presence of equal molar mixture of PAPA/PAPC/PAPE/PAPG/PAPS/PLPC by HPLC-MS analysis
# [13] = molecular target: T4, 85/88 kDa calcium-independent phospholipase A2; assay: Inhibition of human recombinant calcium-independent PLA2 using PAPS as substrate assessed as reduction in […] after 30 mins in presence of equal molar mixture of PAPA/PAPC/PAPE/PAPG/PAPS/PLPC by HPLC-MS analysis
# [14] = molecular target: T1, 85/88 kDa calcium-independent phospholipase A2 (Homo sapiens); assay: (§7) Inhibition of human recombinant iPLA2 assessed as reduction in free FA formation after 30 mins by HPLC-MS analysis
# Summary of the method: as §6
# [15] = molecular target: T4, 85/88 kDa calcium-independent phospholipase A2; assay: as §7
# Summary of the method: as §6
# [16] = molecular target: T1, 85/88 kDa calcium-independent phospholipase A2 (Homo sapiens); assay: Inhibition of human recombinant calcium-independent PLA2 using PAPE as substrate assessed as reduction in 16:0 LPE formation after 30 mins in presence of equal molar mixture of PAPA/PAPC/PAPE/PAPG/PAPS/PLPC by HPLC-MS analysis
# Summary of the method: as §3
# [17] = molecular target: T4, 85/88 kDa calcium-independent phospholipase A2; assay: as §2
# Summary of the method: as §3
# [18] = molecular target: T4, 85/88 kDa calcium-independent phospholipase A2; assay: Inhibition of human recombinant calcium-independent PLA2 using PAPC as substrate assessed as reduction in free AA formation after 30 mins by HPLC-MS analysis
# Summary of the method: as §6
# [19] = molecular target: T1, 85/88 kDa calcium-independent phospholipase A2 (Homo sapiens); assay: Inhibition of human recombinant calcium-independent PLA2 using PAPA as substrate assessed as reduction in 16:0 LPA formation after 30 mins in presence of equal molar mixture of PAPA/PAPC/PAPE/PAPG/PAPS/PLPC by HPLC-MS analysis
# Summary of the method: as §3
# [20] = molecular target: T4, 85/88 kDa calcium-independent phospholipase A2; assay: as §1
# [21] = molecular target: T4, 85/88 kDa calcium-independent phospholipase A2; assay: as §4
# [22] = molecular target: T1, 85/88 kDa calcium-independent phospholipase A2 (Homo sapiens); assay: (§8) Inhibition of human recombinant calcium-independent PLA2 using PAPC as substrate assessed as reduction in free [14C]-AA formation after 30 mins by scintillation counting
# Summary of the method: (§9)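 Radioactive format: iPLA2 hydrolysed PAPC/C12E8 mixed micelles traced with 1-palmitoyl-2-(1-[14C]arachidonoyl) PC. Released [14C]-AA was measured by scintillation counting. Percent inhibition was plotted against log mole fraction or log concentration to derive X1(50) and IC50.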
# [23] = molecular target: T4, 85/88 kDa calcium-independent phospholipase A2; assay: as §8
# Summary of the method: as §9
# [24] = molecular target: T4, 85/88 kDa calcium-independent phospholipase A2; assay: Inhibition of human recombinant calcium-independent PLA2 using PLPC as substrate assessed as reduction in 16:0 LPC formation after 30 mins by HPLC-MS analysis
# Summary of the method: as §6
# [25] = molecular target: T4, 85/88 kDa calcium-independent phospholipase A2; assay: Inhibition of human recombinant calcium-independent PLA2 using PLPC as substrate assessed as reduction in free LA formation after 30 mins by HPLC-MS analysis
# [26] = molecular target: T1, 85/88 kDa calcium-independent phospholipase A2 (Homo sapiens); assay: (§10) Inhibition of human recombinant iPLA2 assessed as reduction in 16:0 LPC formation after 30 mins by HPLC-MS analysis
# Summary of the method: as §6
# [27] = molecular target: T4, 85/88 kDa calcium-independent phospholipase A2; assay: as §10
# Summary of the method: as §6
smiles,measurement,setting,value
O=C1NC(=O)C(=Cc2ccc(C(=O)NC[C@@H]3C[C@@H](SC(c4ccccc4)(c4ccccc4)c4ccccc4)CN3C(=O)c3ccccc3C(=O)c3ccc(F)cc3F)cc2)S1,XI50,[1],1.8 nM
same,XI50,[2],0.13 nM
same,XI50 (mole fraction),[3],0.0023
same,XI50,[4],2 nM
CCc1c(C(=O)C(N)=O)c2c(OCC(=O)O)cccc2n1Cc1ccccc1,XI50,[5],0.19 nM
same,XI50,[6],0.9 nM
same,XI50 (mole fraction),[7],0.0008
same,XI50 (mole fraction),[8],0.0031 to 0.026
same,XI50,[9],0.17 nM
CCCCCCCCSCC(=O)C(F)(F)F,XI50 (mole fraction),[10],8e-05
same,IC50,[11],54 nM
same,IC50,[12],63 nM
same,IC50,[13],46 nM
same,XI50 (mole fraction),[14],7e-05
same,IC50,[15],48 nM
same,XI50 (mole fraction),[16],9e-05
same,XI50 (mole fraction),[7],7e-05
same,IC50,[17],50 nM
same,IC50,[18],49 nM
same,XI50 (mole fraction),[19],0.0002
same,IC50,[20],160 nM
same,XI50 (mole fraction),[8],6e-05
same,IC50,[21],48 nM
same,XI50,[4],0.05 nM
same,XI50 (mole fraction),[22],9e-05
same,IC50,[23],48 nM
same,IC50,[24],83 nM
same,IC50,[25],67 nM
same,XI50 (mole fraction),[26],8e-05
same,IC50,[27],55 nM
